In ChEMBL document CHEMBL2057156, “Synthesis and biological evaluation of the first dual tyrosyl-DNA phosphodiesterase I (Tdp1)-topoisomerase I (Top1) inhibitors” (J Med Chem, 2012):
The source made the active and inactive calls. The calls are words filed in the database; no cut-off is given here.

What was measured:
[1] = molecular target: T1, Tyrosyl-DNA phosphodiesterase 1 (Homo sapiens, UniProt Q9NUW8); assay: Inhibition of human recombinant Tdp1 using 5'-[32P]-labeled single-stranded DNA oligonucleotide containing 3'-phosphotyrosine as substrate assessed as prevention of generation of oligonucleotide with free 3'-phosphate after 15 mins by PAGE analysis
[2] = molecular target: T2, DNA topoisomerase 1 (Homo sapiens) (UniProt P11387); assay: Inhibition of human recombinant Top1-mediated DNA cleavage by polyacrylamide gel electrophoresis relative to camptothecin; parameters: concentration or dose not given beside the values
T2 sequence (whole entry): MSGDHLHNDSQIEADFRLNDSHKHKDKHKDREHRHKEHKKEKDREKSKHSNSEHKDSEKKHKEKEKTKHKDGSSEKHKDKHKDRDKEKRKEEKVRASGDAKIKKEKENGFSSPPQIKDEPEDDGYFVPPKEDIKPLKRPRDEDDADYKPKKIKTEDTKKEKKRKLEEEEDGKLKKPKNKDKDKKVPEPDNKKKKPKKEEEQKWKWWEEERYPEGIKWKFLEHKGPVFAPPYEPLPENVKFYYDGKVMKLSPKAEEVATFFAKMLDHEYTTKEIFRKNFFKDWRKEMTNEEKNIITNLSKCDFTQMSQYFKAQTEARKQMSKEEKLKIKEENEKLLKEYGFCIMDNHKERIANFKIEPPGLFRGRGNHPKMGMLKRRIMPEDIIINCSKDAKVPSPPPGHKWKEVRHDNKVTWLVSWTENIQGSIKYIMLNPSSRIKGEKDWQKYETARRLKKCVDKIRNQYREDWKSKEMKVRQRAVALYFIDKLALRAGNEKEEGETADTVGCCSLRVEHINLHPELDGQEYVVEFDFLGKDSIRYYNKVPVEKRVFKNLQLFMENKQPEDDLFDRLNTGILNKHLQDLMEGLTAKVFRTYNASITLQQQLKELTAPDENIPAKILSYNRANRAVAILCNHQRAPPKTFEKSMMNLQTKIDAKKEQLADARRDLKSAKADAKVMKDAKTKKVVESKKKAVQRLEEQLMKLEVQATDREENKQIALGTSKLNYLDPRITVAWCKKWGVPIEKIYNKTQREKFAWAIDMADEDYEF
Summary of the method: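 Baculovirus-purified human recombinant Top1 was incubated for 20 min at 25 °C, with compounds at various concentrations, with about 2 nM of a 117-bp oligonucleotide 3′-end-labeled with [α-³²P]dGTP. Reactions were stopped with 0.5% SDS and run on 20% denaturing PAGE. Cleavage bands were phosphorimaged and graded semiquantitatively against 1 μM camptothecin.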

[3] = molecular target: T1, Tyrosyl-DNA phosphodiesterase 1; assay: Inhibition of human Tdp1 in Tdp1-deficient chicken DT40 whole cell extract using 5'-[32P]-labeled single-stranded DNA oligonucleotide containing 3'-phosphotyrosine as substrate after 15 mins by PAGE analysis

T1 sequence (Q9NUW8 whole entry): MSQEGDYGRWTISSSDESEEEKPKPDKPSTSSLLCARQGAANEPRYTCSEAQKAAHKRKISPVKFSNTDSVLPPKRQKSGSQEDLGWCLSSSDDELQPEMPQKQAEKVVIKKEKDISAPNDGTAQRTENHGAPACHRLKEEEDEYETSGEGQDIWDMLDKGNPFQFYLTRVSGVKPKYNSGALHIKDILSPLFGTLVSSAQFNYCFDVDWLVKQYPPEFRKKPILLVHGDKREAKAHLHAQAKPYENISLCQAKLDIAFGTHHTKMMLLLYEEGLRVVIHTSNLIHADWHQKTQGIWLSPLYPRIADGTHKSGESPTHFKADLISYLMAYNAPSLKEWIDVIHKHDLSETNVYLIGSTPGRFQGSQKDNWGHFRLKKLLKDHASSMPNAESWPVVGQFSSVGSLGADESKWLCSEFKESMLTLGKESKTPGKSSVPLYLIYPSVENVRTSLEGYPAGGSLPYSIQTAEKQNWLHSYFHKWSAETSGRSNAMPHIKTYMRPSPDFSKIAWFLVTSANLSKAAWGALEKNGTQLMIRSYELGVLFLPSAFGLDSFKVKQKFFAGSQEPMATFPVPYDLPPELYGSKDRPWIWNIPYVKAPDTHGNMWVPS

SMILES	IC50 [1] [µM]	inhibition [2]	IC50 [3] [µM]	inhibition ([2]; concentration not given here) [%]
O=C1c2ccccc2-c2c1c1ccccc1c(=O)n2CCCCCCCNS(=O)(=O)c1ccccc1	> 111	inactive	–	–
O=C1c2ccccc2-c2c1c1ccccc1c(=O)n2CCCCCCCCCCCCn1c2c(c3ccccc3c1=O)C(=O)c1ccccc1-2	> 111	–	–	–
NCCCCCCCCCCCn1c2c(c3ccccc3c1=O)C(=O)c1ccccc1-2	12.8	–	14.1	20
O=C1c2ccccc2-c2c1c1ccccc1c(=O)n2CCCCCCCCCCCNS(=O)(=O)c1ccccc1	> 111	inactive	–	–
Cc1ccc(S(=O)(=O)NCCCCn2c3c(c4ccccc4c2=O)C(=O)c2ccccc2-3)cc1	> 111	inactive	–	–
O=C1c2ccccc2-c2c1c1ccccc1c(=O)n2CCCCCNS(=O)(=O)c1ccc(Br)cc1	> 111	inactive	–	–
Cc1ccc(S(=O)(=O)OCCCCCCn2c3c(c4ccccc4c2=O)C(=O)c2ccccc2-3)cc1	> 111	–	–	–
NCCCCCn1c2c(c3ccccc3c1=O)C(=O)c1ccccc1-2	17.5	–	28	0
NCCCCn1c2c(c3ccccc3c1=O)C(=O)c1ccccc1-2	–	–	23.4	75
O=C1c2ccccc2-c2c1c1ccccc1c(=O)n2CCCCCCCCCCCCNS(=O)(=O)c1ccccc1	> 111	inactive	–	–
CS(=O)(=O)NCCCCCCCCn1c2c(c3ccccc3c1=O)C(=O)c1ccccc1-2	> 111	inactive	–	–
NCCCCCCCCn1c2c(c3ccccc3c1=O)C(=O)c1ccccc1-2	48	–	49	20
O=C1c2ccccc2-c2c1c1ccccc1c(=O)n2CCCCCCCCCCCNS(=O)(=O)c1ccc(Br)cc1	> 111	inactive	–	–
Cc1ccc(S(=O)(=O)NCCn2c3c(c4ccccc4c2=O)C(=O)c2ccccc2-3)cc1	> 111	inactive	–	–
O=C1c2ccccc2-c2c1c1ccccc1c(=O)n2CCCCCCCCCCCn1c2c(c3ccccc3c1=O)C(=O)c1ccccc1-2	> 111	–	–	–
NCCn1c2c(c3ccccc3c1=O)C(=O)c1ccccc1-2	55.3	–	78	75
Cc1ccc(S(=O)(=O)OCCCn2c3c(c4ccccc4c2=O)C(=O)c2ccccc2-3)cc1	> 111	–	–	–
O=C1c2ccccc2-c2c1c1ccccc1c(=O)n2CCCNS(=O)(=O)c1ccc(Br)cc1	> 111	inactive	–	–
O=C1c2ccccc2-c2c1c1ccccc1c(=O)n2CCO	> 111	–	–	–
O=C1c2ccccc2-c2c1c1ccccc1c(=O)n2CCCCCCCCCCn1c2c(c3ccccc3c1=O)C(=O)c1ccccc1-2	> 111	–	–	–
Cc1ccc(S(=O)(=O)NCCCCCCCCn2c3c(c4ccccc4c2=O)C(=O)c2ccccc2-3)cc1	> 111	inactive	–	–

SMILES	IC50 [1] [µM]	inhibition [2]	IC50 [3] [µM]	inhibition ([2]; concentration not given here) [%]
O=C1c2ccccc2-c2c1c1ccccc1c(=O)n2CCCNS(=O)(=O)c1ccccc1	> 111	inactive	–	–
CS(=O)(=O)NCCCCCCCCCCCn1c2c(c3ccccc3c1=O)C(=O)c1ccccc1-2	> 111	inactive	–	–
O=C1c2ccccc2-c2c1c1ccccc1c(=O)n2CCCCCCCCCCCCNS(=O)(=O)c1ccc(Br)cc1	> 111	inactive	–	–
O=C1c2ccccc2-c2c1c1ccccc1c(=O)n2CCCNCCCNCCCn1c2c(c3ccccc3c1=O)C(=O)c1ccccc1-2	1.52	–	–	100
O=C1c2ccccc2-c2c1c1ccccc1c(=O)n2CCCCCCCCCNS(=O)(=O)c1ccccc1	> 111	inactive	–	–
O=C1c2ccccc2-c2c1c1ccccc1c(=O)n2CCCCCNS(=O)(=O)c1ccccc1	> 111	inactive	–	–
O=C1c2ccccc2-c2c1c1ccccc1c(=O)n2CCCCCCNS(=O)(=O)c1ccccc1	> 111	inactive	–	–
Cc1ccc(S(=O)(=O)NCCCCCCCCCn2c3c(c4ccccc4c2=O)C(=O)c2ccccc2-3)cc1	> 111	inactive	–	–
CS(=O)(=O)NCCn1c2c(c3ccccc3c1=O)C(=O)c1ccccc1-2	> 111	inactive	–	–
Cc1ccc(S(=O)(=O)NCCCCCCCCCCn2c3c(c4ccccc4c2=O)C(=O)c2ccccc2-3)cc1	> 111	inactive	–	–
CS(=O)(=O)NCCCCCn1c2c(c3ccccc3c1=O)C(=O)c1ccccc1-2	> 111	inactive	–	–
O=C1c2ccccc2-c2c1c1ccccc1c(=O)n2CCCCCCCCNS(=O)(=O)c1ccc(Br)cc1	> 111	inactive	–	–
Cc1ccc(S(=O)(=O)NCCCCCn2c3c(c4ccccc4c2=O)C(=O)c2ccccc2-3)cc1	> 111	inactive	–	–
Cc1ccc(S(=O)(=O)OCCCCn2c3c(c4ccccc4c2=O)C(=O)c2ccccc2-3)cc1	> 111	–	–	–
Cc1ccc(S(=O)(=O)NCCCCCCn2c3c(c4ccccc4c2=O)C(=O)c2ccccc2-3)cc1	> 111	inactive	–	–
CS(=O)(=O)NCCCCn1c2c(c3ccccc3c1=O)C(=O)c1ccccc1-2	> 111	inactive	–	–
Cc1ccc(S(=O)(=O)NCCCCCCCn2c3c(c4ccccc4c2=O)C(=O)c2ccccc2-3)cc1	> 111	inactive	–	–
O=C1c2ccccc2-c2c1c1ccccc1c(=O)n2CCCCCCCCCNS(=O)(=O)c1ccc(Br)cc1	> 111	inactive	–	–
O=C1c2ccccc2-c2c1c1ccccc1c(=O)n2CCCCCO	> 111	–	–	–
CS(=O)(=O)NCCCCCCCCCCCCn1c2c(c3ccccc3c1=O)C(=O)c1ccccc1-2	> 111	inactive	–	–
O=C1c2ccccc2-c2c1c1ccccc1c(=O)n2CCCCNS(=O)(=O)c1ccc(Br)cc1	> 111	inactive	–	–

SMILES	IC50 [1] [µM]	inhibition [2]	IC50 [3] [µM]	inhibition ([2]; concentration not given here) [%]
O=C1c2ccccc2-c2c1c1ccccc1c(=O)n2CCCCCCNS(=O)(=O)c1ccc(Br)cc1	> 111	inactive	–	–
O=C1c2ccccc2-c2c1c1ccccc1c(=O)n2CCNS(=O)(=O)c1ccccc1	> 111	inactive	–	–
Cc1ccc(S(=O)(=O)OCCCCCn2c3c(c4ccccc4c2=O)C(=O)c2ccccc2-3)cc1	> 111	–	–	–
O=C1c2ccccc2-c2c1c1ccccc1c(=O)n2CCCCCCCCCCNS(=O)(=O)c1ccc(Br)cc1	> 111	inactive	–	–
Cc1ccc(S(=O)(=O)NCCCCCCCCCCCn2c3c(c4ccccc4c2=O)C(=O)c2ccccc2-3)cc1	> 111	inactive	–	–
Cc1ccc(S(=O)(=O)OCCCCCCCn2c3c(c4ccccc4c2=O)C(=O)c2ccccc2-3)cc1	> 111	–	–	–
O=C1c2ccccc2-c2c1c1ccccc1c(=O)n2CCCCO	> 111	–	–	–
O=C1c2ccccc2-c2c1c1ccccc1c(=O)n2CCCCCCCNS(=O)(=O)c1ccc(Br)cc1	> 111	inactive	–	–
CS(=O)(=O)NCCCCCCCCCCn1c2c(c3ccccc3c1=O)C(=O)c1ccccc1-2	> 111	inactive	–	–
CS(=O)(=O)NCCCn1c2c(c3ccccc3c1=O)C(=O)c1ccccc1-2	> 111	inactive	–	–
O=C1c2ccccc2-c2c1c1ccccc1c(=O)n2CCNS(=O)(=O)c1ccc(Br)cc1	> 111	inactive	–	–
O=C1c2ccccc2-c2c1c1ccccc1c(=O)n2CCCCCCCCNS(=O)(=O)c1ccccc1	> 111	inactive	–	–
O=C1c2ccccc2-c2c1c1ccccc1c(=O)n2CCCO	> 111	–	–	–
O=C1c2ccccc2-c2c1c1ccccc1c(=O)n2CCCCNS(=O)(=O)c1ccccc1	> 111	inactive	–	–
Cc1ccc(S(=O)(=O)NCCCCCCCCCCCCn2c3c(c4ccccc4c2=O)C(=O)c2ccccc2-3)cc1	> 111	inactive	–	–
CS(=O)(=O)NCCCCCCn1c2c(c3ccccc3c1=O)C(=O)c1ccccc1-2	> 111	inactive	–	–
O=C1c2ccccc2-c2c1c1ccccc1c(=O)n2CCCCCCCCCCNS(=O)(=O)c1ccccc1	> 111	inactive	–	–
Cc1ccc(S(=O)(=O)NCCCn2c3c(c4ccccc4c2=O)C(=O)c2ccccc2-3)cc1	> 111	inactive	–	–
CS(=O)(=O)NCCCCCCCCCn1c2c(c3ccccc3c1=O)C(=O)c1ccccc1-2	> 111	inactive	–	–
CS(=O)(=O)NCCCCCCCn1c2c(c3ccccc3c1=O)C(=O)c1ccccc1-2	> 111	inactive	–	–
